Source: ChEMBL document CHEMBL1687792, “vanM, a new glycopeptide resistance gene cluster found in Enterococcus faecium” (2010)
In brackets after ≈: the same amount, converted by molar mass. Activity calls are given as the source filed them. The calls are words filed in the database; no cut-off is given here.

Tests used:
Enterococcus faecium [1] = test: Antimicrobial activity against glycopeptide-resistant Enterococcus faecium isolate HS08257 harboring MLST sequence type ST341 and pulsotype F expressing vanM gene cluster isolated from urine of patient by Etest
Enterococcus faecium [2] = test: Antimicrobial activity against glycopeptide-resistant Enterococcus faecium isolate HS0649 harboring MLST sequence type ST17 and pulsotype B expressing vanA gene cluster isolated from exudate of patient by Etest
Enterococcus faecium [3] = test: Antimicrobial activity against glycopeptide-resistant Enterococcus faecium isolate HS06188 harboring MLST sequence type ST78 and pulsotype A expressing vanA gene cluster isolated from urine of patient by Etest
Enterococcus faecium [4] = test: Antimicrobial activity against glycopeptide-resistant Enterococcus faecium isolate HS0761 harboring MLST sequence type ST78 and pulsotype C expressing vanM gene cluster isolated from urine of patient by Etest
Enterococcus faecium [5] = test: Antimicrobial activity against glycopeptide-resistant Enterococcus faecium isolate HS05446 harboring MLST sequence type ST17 and pulsotype B expressing vanA gene cluster isolated from urine of patient by Etest
Enterococcus faecium [6] = test: Antimicrobial activity against rifampin-, fusidic acid-resistant Enterococcus faecium BM-4105 by Etest; assay type: functional
Method in brief: (§1)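 MIC by Etest on Mueller-Hinton agar, run per manufacturer's instructions and interpreted by CLSI recommendations. Same method for donor, recipient (BM4105RF, Fusr Rifr) and transconjugants. Transconjugants came from filter mating and were selected on BHI agar with rifampin (100 μg/ml) or fusidic acid (10 μg/ml) plus vancomycin (10 μg/ml).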

Enterococcus faecium [7] = test: Antimicrobial activity against Enterococcus faecium BM-0661 transconjugant by Etest; assay type: functional
Method in brief: as §1

Enterococcus faecium [8] = test: Antimicrobial activity against glycopeptide-resistant Enterococcus faecium isolate HS0661 harboring MLST sequence type ST78 and pulsotype C expressing vanM gene cluster isolated from exudate of patient by Etest
Enterococcus faecium [9] = test: Antimicrobial activity against glycopeptide-resistant Enterococcus faecium isolate HS08369 harboring MLST sequence type ST18 and pulsotype G expressing vanM gene cluster isolated from urine of patient by Etest
Enterococcus faecium [10] = test: Antimicrobial activity against glycopeptide-resistant Enterococcus faecium isolate HS05417 harboring MLST sequence type ST17 and pulsotype A expressing vanA gene cluster isolated from urine of patient by Etest
Enterococcus faecium [11] = test: Antimicrobial activity against glycopeptide-resistant Enterococcus faecium isolate HS0847 harboring MLST sequence type ST78 and pulsotype E expressing vanM gene cluster isolated from urine of patient by Etest
Enterococcus faecium [12] = test: Antimicrobial activity against glycopeptide-resistant Enterococcus faecium isolate HS07261 harboring MLST sequence type ST78 and pulsotype D expressing vanM gene cluster isolated from urine of patient by Etest
Enterococcus faecalis = test: Induction of VanM gene cluster in glycopeptide-resistant Enterococcus […] isolate HS0661 harboring MLST sequence type ST78 and pulsotype C expressing vanM gene cluster isolated from exudate of patient assessed as UDP-MurNAc-tetrapeptide-D-lactate at 50 ug/mL by LC-MS method; assay type: functional, organism-based
Method in brief: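 Efm-HS0661 was grown in BHI broth to OD650 0.4, then exposed to glycopeptide at 50 μg/ml for a further 120 min. Peptidoglycan precursors were extracted and separated on a C18 column at 30 μl/min using a linear gradient over 18 min. Eluent A was 10 mM ammonium acetate, pH 5; eluent B was 2% acetonitrile in the same buffer. Precursors were identified by MS from fragments at m/z 562 and 747.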

| Compound | MIC (Enterococcus faecium [1]) [µg/mL] | MIC (Enterococcus faecium [2]) [µg/mL] | MIC (Enterococcus faecium [3]) [µg/mL] | MIC (Enterococcus faecium [4]) [µg/mL] | MIC (Enterococcus faecium [5]) [µg/mL] | MIC (Enterococcus faecium [6]) [µg/mL] | MIC (Enterococcus faecium [7]) [µg/mL] | MIC (Enterococcus faecium [8]) [µg/mL] | MIC (Enterococcus faecium [9]) [µg/mL] | MIC (Enterococcus faecium [10]) [µg/mL] | MIC (Enterococcus faecium [11]) [µg/mL] | MIC (Enterococcus faecium [12]) [µg/mL] | Activity (Enterococcus faecalis) |
| --- | --- | --- | --- | --- | --- | --- | --- | --- | --- | --- | --- | --- | --- |
| C[C@H]1c2cccc(O)c2C(=O)C2=C(O)[C@]3(O)C(=O)C(C(N)=O)=C(O)[C@@H](N(C)C)[C@@H]3[C@@H](O)[C@@H]21.O [DOXYCYCLINE] | 0.19 | 6 | 0.125 | 0.125 | 6 | 0.094 | 0.094 | 0.125 | 32 | 0.19 | 0.094 | 0.19 | – |
| CC(=O)NC[C@H]1CN(c2ccc(N3CCOCC3)c(F)c2)C(=O)O1 [LINEZOLID] | – | 1.5 (≈ 4.45 µM) | 1.5 (≈ 4.45 µM) | 1.5 (≈ 4.45 µM) | 1.5 (≈ 4.45 µM) | 1.5 (≈ 4.45 µM) | 1 (≈ 2.96 µM) | 1.5 (≈ 4.45 µM) | – | 1.5 (≈ 4.45 µM) | – | 1.5 (≈ 4.45 µM) | – |
| O=C1CN(/N=C/c2ccc([N+](=O)[O-])o2)C(=O)N1 [NITROFURANTOIN] | 196 (≈ 823 µM) | > 512 | 128 (≈ 537 µM) | 64 (≈ 269 µM) | 16 (≈ 67.2 µM) | 16 (≈ 67.2 µM) | 16 (≈ 67.2 µM) | 64 (≈ 269 µM) | 32 (≈ 134 µM) | 128 (≈ 537 µM) | 64 (≈ 269 µM) | 128 (≈ 537 µM) | – |
| CO[C@H]1/C=C/O[C@@]2(C)Oc3c(C)c(O)c4c(O)c(c(/C=N/N5CCN(C)CC5)c(O)c4c3C2=O)NC(=O)/C(C)=C\C=C\[C@H](C)[C@H](O)[C@@H](C)[C@@H](O)[C@@H](C)[C@H](OC(C)=O)[C@@H]1C [RIFAMPIN] | 8 (≈ 9.72 µM) | 4 (≈ 4.86 µM) | 0.19 (≈ 0.231 µM) | 3 (≈ 3.65 µM) | 4 (≈ 4.86 µM) | > 32 | > 32 | 4 (≈ 4.86 µM) | 16 (≈ 19.4 µM) | 0.25 (≈ 0.304 µM) | > 32 | > 32 | – |
| CN[C@H](CC(C)C)C(=O)N[C@H]1C(=O)N[C@@H](CC(N)=O)C(=O)N[C@H]2C(=O)N[C@H]3C(=O)N[C@H](C(=O)N[C@H](C(=O)O)c4cc(O)cc(O)c4-c4cc3ccc4O)[C@H](O)c3ccc(c(Cl)c3)Oc3cc2cc(c3O[C@@H]2O[C@H](CO)[C@@H](O)[C@H](O)[C@H]2O[C@H]2C[C@](C)(N)[C@H](O)[C@H](C)O2)Oc2ccc(cc2Cl)[C@H]1O [VANCOMYCIN] | > 256 | > 256 | > 256 | > 256 | > 256 | 0.75 (≈ 0.518 µM) | > 256 | > 256 | > 256 | > 256 | > 256 | > 256 | Active |
